As usually defined, the IC50 is the midpoint of a concentration-inhibition curve.

Data set [1] in a line: Selectivity index, ratio of IC50 for african green monkey Vero cells to IC50 for chloroquine-resistant Plasmodium falciparum W2. The format is toxicity, cell-based. The settings on record: read-out: Ratio IC50. In outline:
(§1)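 SI is the IC50 for cytotoxicity to Vero cells (monkey kidney fibroblasts) divided by the antimalarial IC50 against the named P. falciparum clone. Cytotoxicity was tested up to 60 μM.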

Data set [2] has as its system Vero. The experiment in a line: Cytotoxicity against african green monkey Vero cells up to 60 uM after 48 hrs by neutral red assay. In kind it is cell-based. The settings on record: chlorocebus sabaeus. In outline:
(§2)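 Mammalian cell cytotoxicity was measured as IC50 in Vero (monkey kidney fibroblasts), LLC-PK11 (pig kidney epithelial) and HepG2 (human hepatoma) cells. The highest concentration tested was 60 μM. Values are the mean of two independent experiments ± SD.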

Data set [3] deals with Plasmodium falciparum. Description: Antiplasmodial activity against chloroquine-resistant Plasmodium falciparum W2 infected in red blood cells after 72 hrs by parasitic LDH assay. In kind it is functional, organism-based. To be noted: W2, 72 h.
In data set [4] the test system is Plasmodium falciparum. Description: Antiplasmodial activity against chloroquine-sensitive Plasmodium falciparum D6 infected in red blood cells after 72 hrs by parasitic LDH assay. The format is functional, organism-based. The settings on record: D6, 72 h.
Data set [5] has as its system HepG2. Description: Cytotoxicity against human HepG2 cells after 48 hrs by neutral red assay. To be noted: HepG2, 48 h. The format is cell-based. Summed up:
as §2

The nature of data set [6]: Cytotoxicity against pig LLC-PK11 cells up to 60 uM after 48 hrs by neutral red assay. In kind it is cell-based, Sus scrofa. The settings on record: llc-pk11, 48 h. Summed up: as §2
Data set [7] is described as follows: Selectivity index, ratio of IC50 for african green monkey Vero cells to IC50 for chloroquine-sensitive Plasmodium falciparum D6. The format is toxicity, cell-based. To be noted: read-out: Ratio IC50. In outline:
as §1

In data set [8] the test system is Plasmodium falciparum. The experiment in a line: Ratio of chloroquine IC50 to compound IC50 for chloroquine-resistant Plasmodium falciparum W2. The format is functional.
The test system of data set [9] is HepG2. The experiment in a line: Cytotoxicity against human HepG2 cells up to 60 uM after 48 hrs by neutral red assay. The settings on record: hepg2, 48 h. The format is cell-based. Summed up:
as §2

The test system of data set [10] is Vero. Description: Cytotoxicity against african green monkey Vero cells after 48 hrs by neutral red assay. The settings on record: chlorocebus sabaeus. The format is cell-based. In outline:
as §2

The nature of data set [11]: Cytotoxicity against pig LLC-PK11 cells after 48 hrs by neutral red assay. In kind it is cell-based. To be noted: Sus scrofa, LLC-PK11, 48 h. In outline:
as §2

The subject of data set [12] is Plasmodium falciparum. Description: Ratio of chloroquine IC50 to compound IC50 for chloroquine-sensitive Plasmodium falciparum D6. In kind it is functional.
Data set [13] has as its system Plasmodium falciparum. Description: Ratio of artemesin IC50 to compound IC50 for chloroquine-sensitive Plasmodium falciparum D6. In kind it is functional.

Where only a bound is given, the exact number is not on record here.

In the case of `Cc1cc(Cl)nc(NCCCCNc2ccnc3cc(Cl)ccc23)n1`, the selectivity ratio in data set [1] was over 94; in data set [7], over 353. Further, the Activity result (with Vero [2]; in [6]) was “Non-toxic” throughout. The IC50 with Plasmodium falciparum [3] stood at 640 nM; with Plasmodium falciparum [4] it was 170 nM; in the data set with HepG2 [5], 46400 nM.
`Cc1cc(NCCCCNc2ccnc3cc(Cl)ccc23)nc(N2CCCCC2)n1`: the values for the selectivity ratio in [1] and in [7] were over 666 and over 3000, respectively. Moreover, the Activity result (in the data set with Vero [2]; in the data set with HepG2 [9]; in data set [6]) was “Non-toxic” throughout. Besides, the IC50 turned out to be 90 nM with Plasmodium falciparum [3] and 20 nM with Plasmodium falciparum [4]. In the data set with Plasmodium falciparum [8], the “Ratio IC50” value turned out to be 6.
As for `CCN1CCN(c2nc(C)cc(NCCCCNc3ccnc4cc(Cl)ccc34)n2)CC1`, the selectivity ratio in [1] and in data set [7] was 1620 each time. The IC50 in the data set on Vero [10] stood at 32400 nM; in the data set on Plasmodium falciparum [3] it was 20 nM; in [11] it was 10700 nM; in the data set on Plasmodium falciparum [4], 20 nM; with HepG2 [5] it was 15400 nM. In addition, the “Ratio IC50” value in the data set on Plasmodium falciparum [8] stood at 6.
For `Cc1cc(Cl)nc(NCCCCCCNc2ccnc3cc(Cl)ccc23)n1`, the values for the selectivity ratio in data set [1] and in data set [7] were 85.2 and 353, respectively. The IC50 in the data set with Vero [10] was determined as 49400 nM; in the data set on Plasmodium falciparum [3], 580 nM; in [11], 24000 nM; in the data set on Plasmodium falciparum [4], 140 nM; in the data set on HepG2 [5], 8100 nM.
Regarding `Cc1cc(NCCCCCCNc2ccnc3cc(Cl)ccc23)nc(N2CCOCC2)n1`, the selectivity ratio is 107 in [1] and 503 in data set [7]. Also, the IC50 in the data set on Vero [10] came to 15100 nM; in the data set with Plasmodium falciparum [3], 140 nM; in data set [11], 11100 nM; in the data set with Plasmodium falciparum [4], 30 nM; in the data set on HepG2 [5], 6400 nM.
With `COc1cccc2c1C(=O)c1c(O)c3c(c(O)c1C2=O)C[C@@](O)(C(=O)CO)C[C@@H]3O[C@H]1C[C@H](N)[C@H](O)[C@H](C)O1` [DOXORUBICIN], the figures for the IC50 (in the data set on Vero [10]; in data set [11]; with HepG2 [5]) were 8600 nM, 1050 nM and 1000 nM, respectively.
Regarding `Cc1cc(NCCCNc2ccnc3cc(Cl)ccc23)nc(Cl)n1`, the results for the selectivity ratio in data set [1] and in data set [7] were over 85 and over 184, respectively. In addition, the Activity result (in the data set with Vero [2]; with HepG2 [9]; in [6]) was “Non-toxic” in each case. For the same molecule, the IC50 with Plasmodium falciparum [3] came out at 700 nM; in the data set on Plasmodium falciparum [4] it was 330 nM.
For the molecule `Cc1cc(NCCCNc2ccnc3cc(Cl)ccc23)nc(N2CCN(C)CC2)n1`, the selectivity ratio was over 1000 in data set [1] and over 8570 in [7]. For the same molecule, in the data set on Vero [2], the Activity result is on record as “Non-toxic”. Besides, the IC50 with Plasmodium falciparum [3] is 60 nM; in data set [11], 34600 nM; in the data set with Plasmodium falciparum [4], 7 nM; in the data set with HepG2 [5], 26700 nM. Moreover, the “Ratio IC50” value with Plasmodium falciparum [8] was 6; with Plasmodium falciparum [12], 6; in the data set with Plasmodium falciparum [13], 2.
Turning to `Cc1cc(NCCCCCCNc2ccnc3cc(Cl)ccc23)nc(N2CCCCC2)n1`, the selectivity ratio in [1] came out at 88; in data set [7], 146. The IC50 with Vero [10] amounted to 8800 nM; in the data set on Plasmodium falciparum [3], 100 nM; in [11], 6300 nM; in the data set with Plasmodium falciparum [4] it was 60 nM; in the data set on HepG2 [5], 6400 nM.
Take `Cc1cc(NCCNc2ccnc3cc(Cl)ccc23)nc(N2CCOCC2)n1`: the selectivity ratio in data set [1] was over 444; in [7], over 3000. For the same molecule, the Activity entry (in the data set on Vero [2]; in the data set with HepG2 [9]; in data set [6]) was “Non-toxic” each time. The figures for the IC50 with Plasmodium falciparum [3] and with Plasmodium falciparum [4] were 140 nM and 20 nM, respectively.
Take `Cc1cc(NCCCCCCNc2ccnc3cc(Cl)ccc23)nc(Cl)n1`: the results for the selectivity ratio in data set [1] and in data set [7] were 60.6 and 74.3, respectively. Besides, the half-maximal inhibitory concentration (IC50) in the data set on Vero [10] amounted to 32700 nM; in the data set with Plasmodium falciparum [3], 540 nM; in data set [11], 15800 nM; in the data set on Plasmodium falciparum [4], 440 nM; in the data set on HepG2 [5] it was 9100 nM.
For the molecule `Cc1cc(NCCCCNc2ccnc3cc(Cl)ccc23)nc(Cl)n1`, the values for the selectivity ratio in data set [1] and in data set [7] were over 88 and over 500, respectively. Also, the Activity entry (in the data set on Vero [2]; with HepG2 [9]; in data set [6]) was “Non-toxic” throughout. Moreover, the figures for the IC50 in the data set on Plasmodium falciparum [3] and with Plasmodium falciparum [4] were 680 nM and 120 nM, respectively.
Turning to `Cc1cc(Cl)nc(NCCCNc2ccnc3cc(Cl)ccc23)n1`, the results for the selectivity ratio in data set [1] and in data set [7] were over 51.3 and over 250, respectively. Besides, the Activity entry (in the data set with Vero [2]; with HepG2 [9]; in [6]) was “Non-toxic” throughout. Moreover, the IC50 in the data set on Plasmodium falciparum [3] worked out at 1170 nM; in the data set with Plasmodium falciparum [4], 240 nM.
In the case of `Cc1cc(NCCCNc2ccnc3cc(Cl)ccc23)nc(N2CCOCC2)n1`, the selectivity ratio in data set [1] is over 1200; in [7] it was over 3000. Also, in the data set with Vero [2], the Activity result is “Non-toxic”. Also, the IC50 in the data set on Plasmodium falciparum [3] worked out at 50 nM; in [11], 35700 nM; in the data set with Plasmodium falciparum [4], 20 nM; in the data set with HepG2 [5] it was 26200 nM. Moreover, the “Ratio IC50” value in the data set with Plasmodium falciparum [8] came out at 6.
For the molecule `Cc1cc(NCCCNc2ccnc3cc(Cl)ccc23)nc(N2CCCCC2)n1`, the values for the selectivity ratio in data set [1] and in data set [7] were over 285 and over 3000, respectively. Besides, the Activity entry (with Vero [2]; in the data set with HepG2 [9]; in [6]) was “Non-toxic” in each case. Besides, the IC50 in the data set with Plasmodium falciparum [3] is 210 nM; in the data set on Plasmodium falciparum [4] it was 20 nM.
For the molecule `Cc1cc(NCCCCNc2ccnc3cc(Cl)ccc23)nc(N2CCN(C)CC2)n1`, the selectivity ratio in data set [1] and in data set [7] was over 3000 in each case. The Activity entry in the data set with Vero [2] was “Non-toxic”. In addition, the IC50 was found to be 20 nM with Plasmodium falciparum [3], 34600 nM in data set [11], 20 nM in the data set on Plasmodium falciparum [4] and 29500 nM in the data set on HepG2 [5]. Moreover, the “Ratio IC50” value in the data set on Plasmodium falciparum [8] worked out at 6.
For `C[C@@H]1CC[C@H]2[C@@H](C)C(=O)O[C@@H]3O[C@@]4(C)CC[C@@H]1[C@]32OO4` [ARTEMISININ], the Activity entry (in the data set with Vero [2]; in the data set on HepG2 [9]; in data set [6]) was “Non-toxic” each time.
As to `Cc1cc(Cl)nc(NCCNc2ccnc3cc(Cl)ccc23)n1`, the selectivity ratio in [1] came out at 53.1; in [7], 205. The IC50 is 43000 nM with Vero [10]; 810 nM with Plasmodium falciparum [3]; 42300 nM in data set [11]; 210 nM in the data set on Plasmodium falciparum [4]; 43000 nM in the data set on HepG2 [5].
For `Cc1cc(NCCCCCCNc2ccnc3cc(Cl)ccc23)nc(N2CCN(C)CC2)n1`, the selectivity ratio in data set [1] is 650; in data set [7], 1480. Besides, the IC50 in the data set on Vero [10] was determined as 10400 nM; in the data set with Plasmodium falciparum [3] it was 16 nM; in data set [11], 7200 nM; in the data set with Plasmodium falciparum [4], 7 nM; in the data set on HepG2 [5] it was 6300 nM. For the same molecule, the “Ratio IC50” value in the data set with Plasmodium falciparum [8] turned out to be 6; with Plasmodium falciparum [12], 6; with Plasmodium falciparum [13] it was 2.
`Cc1cc(NCCNc2ccnc3cc(Cl)ccc23)nc(Cl)n1`: the selectivity ratio in [1] is over 120; in [7], over 370. For the same molecule, the Activity entry (in the data set with Vero [2]; in the data set with HepG2 [9]; in data set [6]) was “Non-toxic” in each case. Moreover, the IC50 with Plasmodium falciparum [3] worked out at 500 nM; in the data set with Plasmodium falciparum [4], 160 nM.

Values taken from ChEMBL document CHEMBL2086283, “Novel 4-aminoquinoline-pyrimidine based hybrids with improved in vitro and in vivo antimalarial activity” (ACS Med Chem Lett, 2012).
